In the library only some 4.5% were active in any assay of this set; here they are far more common.
UPR XBP1 act – activators of adaptive XBP1 UPR arm, primary screen, cell-based, CHO-XBP1 luciferase reporter, luminescence, uHTS; IRE1-XBP1 UPR activation; percent of tunicamycin response, DMSO as zero; activation, % at 20 µM; 330,000 tested, 0.33% active;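 active = versus positive control, 20 µM dose yields 30% or more activation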;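 also: 100% = tunicamycin at 10 µg/mL and 0% = DMSO only wells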
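assay system = CHO-XBP1 luciferase reporter cells | amount = 1000 cells/well | buffer or medium = F12 plus 10% FBS | compound dosing = single point, 20 µM final compound, 1% DMSO | incubation = 16-18 h cell attachment at 37 °C, then 6 h compound exposure | detection = Steady-Glo luminescence read | controls = tunicamycin 10 µg/mL and vehicle-only wells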
CHOP inh – inhibitors of CHOP promoter induction, primary screen, cell-based, unfolded protein response, luciferase reporter; 220,000 tested, 3.8% active; CHO-K1 CHOP-promoter luciferase, tunicamycin-induced, 15-18 h; inhibition, % at 10 µM; AID 2732, 2010;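 active = compounds that reduced the stress-induced luciferase reporter signal by more than about 70% of percent inhibition, limit read from the data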;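 also: 0% = tunicamycin plus vehicle and 100% = wells without tunicamycin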
PfM18AAP inh – PfM18AAP inhibitors, malaria aminopeptidase, primary screen, biochemical, QFRET, recombinant enzyme. M18 aspartyl aminopeptidase (Plasmodium falciparum 3D7). H-Glu-NHMec fluorogenic cleavage. inhibition, % at 7.35 µM. 290,000 tested, 1.2% active. AID 1822, 2009;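 active = inhibition above the campaign mean inhibition over all tested compounds plus 3 SD, cut at about 28% in these data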;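 also: 0% = plate median of test compound wells and 100% = 2 mM ZnCl2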
p97 ATPase inh – inhibitors of human p97 ATPase, primary screen, biochemical; Transitional endoplasmic reticulum ATPase (Homo sapiens), P55072; 220,000 tested, 0.42% active; recombinant p97 ATPase, Kinase-Glo ATP luminescence, 3 h; inhibition, % at 8 µM; AID 1481, 2009; in the data active = inhibition above about 15%;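 also: 0% = DMSO vehicle and 100% = wells lacking enzyme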
Target sequence (P55072 whole entry, looked up): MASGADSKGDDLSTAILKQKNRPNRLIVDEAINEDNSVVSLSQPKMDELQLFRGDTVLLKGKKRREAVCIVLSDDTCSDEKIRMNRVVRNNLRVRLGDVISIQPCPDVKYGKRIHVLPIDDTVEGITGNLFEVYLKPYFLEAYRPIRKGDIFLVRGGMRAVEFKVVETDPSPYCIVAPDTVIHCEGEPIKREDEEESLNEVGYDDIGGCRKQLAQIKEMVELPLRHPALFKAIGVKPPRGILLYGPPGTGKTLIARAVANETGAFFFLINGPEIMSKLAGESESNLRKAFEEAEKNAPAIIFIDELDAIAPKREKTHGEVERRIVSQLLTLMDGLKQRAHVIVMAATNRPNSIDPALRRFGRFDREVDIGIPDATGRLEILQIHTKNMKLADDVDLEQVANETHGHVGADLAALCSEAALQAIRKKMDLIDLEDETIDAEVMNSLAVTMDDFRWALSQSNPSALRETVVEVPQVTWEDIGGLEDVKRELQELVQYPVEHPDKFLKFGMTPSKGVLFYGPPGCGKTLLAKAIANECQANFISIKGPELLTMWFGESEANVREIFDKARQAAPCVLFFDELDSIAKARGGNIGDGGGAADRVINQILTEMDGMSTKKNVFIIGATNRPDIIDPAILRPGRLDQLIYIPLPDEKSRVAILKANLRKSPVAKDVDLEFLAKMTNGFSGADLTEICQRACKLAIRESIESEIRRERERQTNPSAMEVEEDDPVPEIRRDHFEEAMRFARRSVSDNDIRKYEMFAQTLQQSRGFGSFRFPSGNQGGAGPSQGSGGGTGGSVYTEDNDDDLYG
CHOP UPR activ – activators of apoptotic CHOP UPR arm, primary screen, cell-based, CHO-CHOP luciferase reporter, luminescence, uHTS | UPR activation; percent of tunicamycin response over DMSO baseline | activation, % at 10 µM | 330,000 tested, 0.34% active | AID 449763, 2010;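 active = at 10 µM dose, activation of 40% or more, normalized to positive control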;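 also: 100% = tunicamycin at 10 µg/mL and 0% = DMSO alone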
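measured by = luciferase luminescence | assay system = CHO-CHOP cells, stable luciferase reporter of PERK-eIF2a-CHOP signalling | amount = 500 reporter cells seeded per well | timing = 6 h compound exposure at 37 °C after overnight seeding | controls = positive tunicamycin 10 µg/mL, negative DMSO alone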
HCV NS3 hel inh – inhibitors of HCV NS3 helicase, primary screen, biochemical, Cy5 molecular beacon fluorescence. Hepatitis C virus NS3 helicase. NS3 helicase DNA unwinding. inhibition, % at 10.9 µM. 290,000 tested, 0.56% active. AID 1800, 2009;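 active = inhibition above the mean of all tested compounds plus 3 SD, set per campaign, cut at about 35% in these data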;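 also: 0% = DMSO wells and 100% = thioflavine S control wells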
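Compound dosing – single dose, 10.9 µM nominal final, DMSO 0.8% final · System – NS3 helicase fragment of HCV · Buffer or medium – MOPS pH 6.5, MgCl2, DTT, Tween20, BSA · Signal – Cy5 beacon fluorescence read at start and 1 h · Also added – annealed dual-labelled DNA beacon duplex, ATP-started · Schedule – 1 h at 25 °C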
NS3 hel confirm – HCV NS3 helicase inhibitors, retest, confirmation, biochemical, Cy5 molecular beacon fluorescence, triplicate | NS3 helicase DNA unwinding | inhibition, % at 10.9 µM | AID 1943, 2009 | 1,600 tested, 31% active | shares compounds with HCV NS3 hel inh;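 active = inhibition above the mean of all tested compounds plus 3 SD, cutoff set per campaign, cut at about 36% in these data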
DNA FID counter – compounds displacing fluorescent DNA intercalator, artefact control for HCV NS3 helicase inhibitor project, biochemical, FID fluorescence, triplicate; shares compounds with HCV NS3 hel inh; DNA fluorescent intercalator displacement; inhibition, % at 7.9 µM; 1,600 tested, 4% active; in the data active = inhibition above about 37%;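 also: 0% = vehicle and 100% = reference compound; higher means more displacement of ethidium bromide from the DNA hairpin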
Active calls of the source: *; x = not tested or not shown.

SMILES	UPR XBP1 act	CHOP inh	PfM18AAP inh	p97 ATPase inh	CHOP UPR activ	HCV NS3 hel inh	NS3 hel confirm	DNA FID counter
COc1cccc(-c2nc(-c3ccccc3)c(-c3ccccc3)[nH]2)c1OCC(=O)O	-2.1	x	3.5	x	-1.4	45.6*	64.4*	-11.6
S=c1[nH]nc(COc2ccc(Cl)cc2)n1Cc1ccco1	-1.7	12.9	12.4	-4.4	0.8	36.4*	3.3	-24.3
Cc1ccc(NC(=O)c2cc(C)nc3ccccc23)cc1	-2.7	x	-6.9	x	3.1	7.8	x	x
O=C(CC(Cc1ccccc1)C(=O)O)Nc1cccc(C(F)(F)F)c1 (configuration not stated)	8.7	x	1.0	x	-0.4	6.1	x	x
CCOC(=O)Cc1csc(N/N=C\c2ccc(N(C)C)cc2)n1	-7.0	x	38.4*	x	0.9	49.8*	-15.9	2.0
CCCCN(C(=O)NCCCCCCNC(=O)N(CCCC)C1CCS(=O)(=O)C1)C1CCS(=O)(=O)C1 (configuration not stated)	-4.6	x	0.0	x	1.7	4.4	x	x
Cc1cc(N=Cc2c(O)ccc3cc(Br)ccc23)no1	x	-13.2	-10.4	3.9	x	36.8*	-10.2	39.4*
CCOC(=O)C1=C(C)NC(=NC)SC1c1ccccc1 (configuration not stated)	-3.1	-6.2	6.2	5.1	0.0	-7.9	x	x
N#Cc1c(-c2cccs2)nc(SCc2ccc(Cl)cc2)[nH]c1=O	-2.4	9.3	-7.0	-1.4	3.6	48.1*	59.9*	34.7
Cc1ccc(S(=O)(=O)/N=C2/NC(=O)/C(=C\c3ccco3)S2)cc1	-2.2	9.7	4.0	2.0	-1.8	37.5*	66.7*	-2.5
O=C(Nc1nc(-c2ccccc2)cs1)C1CCCCN1S(=O)(=O)c1ccccc1 (configuration not stated)	2.6	31.4	1.5	5.0	0.9	-13.3	x	x
Cc1nnc(NC(=O)c2nc(S(=O)(=O)Cc3ccccc3C)ncc2Cl)s1	-8.4	x	-0.6	x	25.8	7.2	x	x
CCCCN(CCCC)c1ccc(C(=O)c2ccccc2C(=O)O)c(O)c1	0.3	47.1	0.6	-2.5	-1.6	60.2*	75.6*	-13.7
CC(C)Cn1c(/C=C/c2ccco2)nc2ccccc21	-1.1	-14.5	5.8	-1.4	2.5	55.4*	-14.1	-1.3
Cc1ccc(CN2C(=O)C(C)Nc3ncnc(N4CCN(c5ccccn5)CC4)c32)cc1 (configuration not stated)	3.8	x	x	x	-0.8	x	x	x
O=C1/C(=C/c2cccs2)CCC/C1=C\c1cccs1	1.1	x	26.7	x	-0.2	71.8*	-2.9	0.8
CC1(C)CC(=O)C2=C(C1)OC1=C(C(=O)CC(C)(C)C1)C2c1cc([N+](=O)[O-])cc([N+](=O)[O-])c1O	-2.8	-30.3	-1.8	-5.1	0.0	43.1*	77.9*	-17.9
CCOC(=O)C1=CN(Cc2cccc(F)c2)S(=O)(=O)N(C)C1CCc1ccccc1 (configuration not stated)	-0.3	x	x	x	2.5	x	x	x
CCOC(=O)C1(C)C=C(Nc2ccc(O)cc2)C(=O)N1c1ccc(O)cc1 (configuration not stated)	-1.8	24.0	33.7*	13.1	-2.5	37.8*	-10.2	14.0
COc1cccc(/C=C2/C(=O)NN(c3ccc(Br)cc3)C2=O)c1O	-5.7	x	8.4	x	3.5	37.6*	58.1*	8.0
CCCOc1ccc(CNC(=S)N/N=C/c2ccc([N+](=O)[O-])cc2)cc1	3.4	-6.8	8.6	1.9	0.7	-6.0	x	x
CCN(CC(=O)NCc1ccc(Cl)cc1)C(=O)CSc1cc(C)ccc1C	-1.8	x	x	x	-0.1	x	x	x
O=C(CSc1nnnn1-c1ccccc1)Nc1ccc(N2CCOCC2)c(Cl)c1	-2.0	33.6	0.6	2.3	-2.7	-1.3	x	x
Cc1ccc(-c2cc(-c3ccc(F)cc3)c(C#N)c(N)n2)o1	0.1	-21.9	1.8	4.1	-0.3	8.2	x	x
O=C(Nc1cc(S(=O)(=O)Nc2ccc(Cl)cc2)ccc1O)c1ccc(S(=O)(=O)N2CCCCCC2)cc1	-3.1	-1.1	17.8	-4.8	-0.9	44.8*	-26.1	2.7
SMILES	UPR XBP1 act	CHOP inh	PfM18AAP inh	p97 ATPase inh	CHOP UPR activ	HCV NS3 hel inh	NS3 hel confirm	DNA FID counter
O=C(Nc1cc(S(=O)(=O)N2CCCCCC2)ccc1OCC(F)(F)F)c1ccc(=O)[nH]c1	2.2	x	x	x	-1.3	x	x	x
COc1ccc(/C=C2/S/C(=N/S(=O)(=O)Cc3ccccc3)NC2=O)cc1OC	2.2	8.4	-12.0	3.7	2.8	41.8*	57.1*	-33.3
CC(C)(C)OC(=O)N1CCC(NC(=O)c2nc[nH]c2C(=O)N2CCN(c3ccccc3)CC2)CC1	-0.5	x	x	x	0.2	x	x	x
CCOC(=O)c1c(S(=O)(=O)N2CCN(Cc3ccccc3)CC2)c(C)n(C)c1C	-2.7	x	-2.3	x	-0.5	-0.5	x	x
CCS(=O)(=O)C1=NN2C(=N)/C(=C\c3ccc(OCCOc4cccc(OC)c4)c(OC)c3)C(=O)N=C2S1	x	x	5.8	x	x	46.4*	63.0*	13.1
Clc1cccc(C2Nc3cccc4cccc(c34)N2)c1Cl	2.1	x	25.4	x	0.0	49.2*	-11.2	11.4
Cn1c(SCC(=O)NCc2ccco2)nnc1C1CC1	0.4	x	x	x	1.3	x	x	x
Cc1oc(-c2ccccc2Cl)nc1CS(=O)(=O)CC(=O)N1CCOCC1	-2.6	x	-1.4	x	0.1	-5.0	x	x
O=C1CC2(CCN(C(=O)COc3ccccc3F)CC2)Oc2ccccc21	-1.0	x	x	x	0.7	x	x	x
O=C1C(=O)N(c2ccccn2)C(c2ccc(Br)cc2)/C1=C(/O)c1ccc(Br)cc1 (configuration not stated)	-1.8	x	3.6	x	-0.1	72.7*	84.8*	-28.1
COc1ccc(S(=O)(=O)NNC(=O)c2ccc([N+](=O)[O-])cc2)cc1	-1.8	x	18.6	x	2.3	10.6	x	x
NC(=S)N/N=C\c1c(OCc2ccccc2Cl)ccc2ccccc12	0.9	-53.4	3.9	-2.1	3.5	36.3*	12.4	-21.0

Compound activity: PubChem BioAssay, several laboratories
